CHOP inh = CHOP inhibition in unfolded protein response; inhibition, % at 10 µM; AID 2732; CHO-K1 CHOP-promoter luciferase, tunicamycin-induced, 15-18 h; 220,000 tested, 3.8% active;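 active = compounds that reduced the stress-induced luciferase reporter signal by more than about 70% of percent inhibition, limit read from the data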;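 note: 0% = tunicamycin plus vehicle and 100% = wells without tunicamycin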
CHOP UPR activ = activators of apoptotic arm of unfolded protein response (CHOP); CHO-CHOP luciferase reporter, UPR activation, luminescence; percent of tunicamycin response over DMSO baseline; activation, % at 10 µM; AID 449763; 330,000 tested, 0.34% active;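 active = at 10 µM dose, activation of 40% or more, normalized to positive control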;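 note: 100% = tunicamycin at 10 µg/mL and 0% = DMSO alone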
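System: CHO CHOP reporter cells. Amount: 500 cells per well. Buffer or medium: F12 medium, 10% FBS. Compound dosing: one dose, 10 µM in 0.5% DMSO. Incubation: 6 h compound exposure at 37 °C after overnight seeding. Technique: Steady-Glo luciferase luminescence. Benchmarks: tunicamycin and DMSO controls.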
697 NFkB inh = lowers PMA/ionomycin-induced NF-kB signal in 697 B cells | inhibition, % at 4 µM | 330,000 tested, 0.33% active | 697 B-cell NF-kB luciferase reporter, 16 h; in the data active = inhibition above about 35%
Jurkat NFkB inh = inhibitors of the PMA/ionomycin-induced NF-kB reporter in Jurkat cells; PMA/ionomycin-induced NF-kB luciferase reporter, luminescence; 330,000 tested, 0.53% active; inhibition, % at 4 µM; AID 435003; in the data active = inhibition above about 50%
XBP1 UPR activ = activators of adaptive arm of unfolded protein response (XBP1) | CHO-XBP1 luciferase reporter, IRE1-XBP1 UPR activation, luminescence; percent of tunicamycin response, DMSO as zero | 330,000 tested, 0.33% active | activation, % at 20 µM;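 active = versus positive control, 20 µM dose yields 30% or more activation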;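 note: 100% = tunicamycin at 10 µg/mL and 0% = DMSO only wells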
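Test system: CHO-XBP1 luciferase reporter cells | Buffer or medium: Serum-containing F12 medium, 10% FBS | Schedule: 6 h compound exposure at 37 °C, 5% CO2 | Detection: Steady-Glo luciferase glow luminescence, 10 min after reagent addition | Read-out basis: Activation, % of tunicamycin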
UPR CHOP confirm = apoptotic UPR (CHOP) activation, confirmed. shares compounds with CHOP UPR activ. CHO-CHOP cells, CHOP-luciferase reporter luminescence; percent of tunicamycin response, DMSO as zero. activation, % at 10 µM. 1,000 tested, 64% active. AID 463112; in the data active = activation above about 33%;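 note: 0% = DMSO wells and 100% = tunicamycin 10 µg/mL wells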
XBP1 UPR conf = confirmation of adaptive unfolded protein response (XBP1) activators | shares compounds with XBP1 UPR activ | CHO-XBP1 IRE1-XBP1 luciferase reporter, luminescence | activation, % at 20 µM | 1,000 tested, 63% active;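 active = reporter signal at least 30% of the positive control's activation in two or more of four replicate wells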;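 note: plate controls were DMSO negative control for no effect and tunicamycin 10 µg/mL positive control for full effect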
Active calls of the source: *; ! = a repeat was not active. Many of the other results were omitted from the sample, so hits are more common in it than they were.

Cc1ccc(-n2c(O)c(/C=N/c3ncc(Br)cc3Br)c(=O)[nH]c2=O)cc1 was read as CHOP inh 74*, CHOP UPR activ 3, 697 NFkB inh 1, Jurkat NFkB inh -36, XBP1 UPR activ 31* and XBP1 UPR conf 52*.
Screening CCN(CC)c1ccc(N=Cc2c(O)n(Cc3ccccc3)c(=O)[nH]c2=O)cc1 returned CHOP inh 96*!, CHOP UPR activ 8, 697 NFkB inh -34, Jurkat NFkB inh -12, XBP1 UPR activ 31* and XBP1 UPR conf 35*!.
Screening COc1ccc2c3c1O[C@H]1C(=O)CC[C@@]4(O)C(C2)N(CC2CC2)CCC314 (some centres not stated) returned CHOP inh 2.
`CCCCn1c(NC(=O)c2ccco2)c(C(=O)OCC)c2nc3ccccc3nc21` gave CHOP inh -51, CHOP UPR activ 47*, 697 NFkB inh -16, Jurkat NFkB inh 5, XBP1 UPR activ 40*, UPR CHOP confirm 1 and XBP1 UPR conf -1.
CN(N=O)c1ccc(O)c(O)c1 was read as CHOP inh 8.
`CCOc1cc2c(cc1OCC)-n1cccc1C(c1cc(OC)ccc1F)NC2` (configuration not stated) gave CHOP UPR activ 1, 697 NFkB inh -17, Jurkat NFkB inh 3 and XBP1 UPR activ -1.
CCN(CC)c1ccc(/C=C/[N+](=O)[O-])cc1 was read as CHOP inh -78, CHOP UPR activ 14, 697 NFkB inh 15, Jurkat NFkB inh 1, XBP1 UPR activ 112* and XBP1 UPR conf 76*.
Screening COc1cc(C=C2C(=O)NC(=O)NC2=O)ccc1OCc1ccc([N+](=O)[O-])cc1 returned CHOP inh -26.
Screening CN1C(=O)/C(=C/c2cccn2-c2ccc3ccccc3c2)C(=O)NC1=S returned CHOP inh 53, CHOP UPR activ 145*, 697 NFkB inh -22, Jurkat NFkB inh 0, XBP1 UPR activ 116*, UPR CHOP confirm 151* and XBP1 UPR conf -6.
Screening Nc1ccccc1C(=O)OCC(=O)Nc1ccc(Br)cc1F returned CHOP inh 46, CHOP UPR activ 1, 697 NFkB inh 22, Jurkat NFkB inh -5 and XBP1 UPR activ 0.

Assay outcomes deposited in PubChem by several laboratories.
